# Source: the M2OR odorant receptor database
# Target: T1, UniProt Q8VF44
# T1 sequence (whole entry): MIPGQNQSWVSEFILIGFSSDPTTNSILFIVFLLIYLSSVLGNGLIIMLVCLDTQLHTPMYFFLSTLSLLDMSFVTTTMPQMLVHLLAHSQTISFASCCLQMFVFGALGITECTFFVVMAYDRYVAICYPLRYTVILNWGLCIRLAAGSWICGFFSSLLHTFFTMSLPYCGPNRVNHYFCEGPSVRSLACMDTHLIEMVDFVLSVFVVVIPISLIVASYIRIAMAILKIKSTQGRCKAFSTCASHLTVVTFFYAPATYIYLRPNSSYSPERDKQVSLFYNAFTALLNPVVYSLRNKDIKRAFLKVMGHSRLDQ
# Conditions: stereoisomer not certain
# Procedure, shortened: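 Values were gathered from published papers (main text and supplementary material), with extra details requested from the original authors when needed, and checked for typos and inconsistencies. Each receptor–molecule pair is called responsive (active) if the original authors judged the measured signal statistically different from baseline, and non-responsive (inactive) otherwise. Assay methods varied by source, often transient mammalian cell-line luciferase assays. Recorded details include cell line, G-protein, co-transfected protein and tags.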
row,SMILES,odorant receptor agonist call
1,CCC1CCC(=O)O1 (centres undefined),inactive
2,C=CCOC(=O)Cc1ccccc1,inactive
3,C=CCc1ccccc1,inactive
4,O=c1cc(O)c2ccccc2o1,inactive
